Measurements reported in ChEMBL document CHEMBL3627606, “Development of Novel, CNS Penetrant Positive Allosteric Modulators for the Metabotropic Glutamate Receptor Subtype 1 (mGlu1), Based on an N-(3-Chloro-4-(1,3-dioxoisoindolin-2-yl)phenyl)-3-methylfuran-2-carboxamide Scaffold, That Potentiate Wild Type and Mutant mGlu1 Receptors Found in …” (J Med Chem, 2015).

Tests used:
Plasma [1] = assay: Fraction unbound in human plasma; format: ADME, cell-free
Plasma [2] = assay: Fraction unbound in rat plasma; format: ADME, cell-free
Cytochrome P450 2D6 = Cytochrome P450 2D6 (Homo sapiens, UniProt P10635); assay: Inhibition of CYP2D6 in human liver microsomes by LC-MS/MS analysis; format: ADME
Cytochrome P450 2D6, sequence (P10635 whole entry): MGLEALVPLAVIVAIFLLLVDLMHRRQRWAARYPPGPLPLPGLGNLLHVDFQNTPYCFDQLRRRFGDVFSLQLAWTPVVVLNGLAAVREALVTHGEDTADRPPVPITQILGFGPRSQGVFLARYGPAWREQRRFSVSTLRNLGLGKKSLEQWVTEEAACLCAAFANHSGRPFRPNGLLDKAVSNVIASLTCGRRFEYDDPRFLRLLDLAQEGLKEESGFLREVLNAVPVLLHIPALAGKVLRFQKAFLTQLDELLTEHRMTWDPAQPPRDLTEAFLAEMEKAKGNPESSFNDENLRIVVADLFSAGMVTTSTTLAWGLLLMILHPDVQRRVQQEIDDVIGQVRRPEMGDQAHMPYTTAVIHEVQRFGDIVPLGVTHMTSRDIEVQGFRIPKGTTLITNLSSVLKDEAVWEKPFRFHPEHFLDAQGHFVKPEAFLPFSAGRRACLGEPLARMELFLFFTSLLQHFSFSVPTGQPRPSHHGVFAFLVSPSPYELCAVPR

Cytochrome P450 3A4 = Cytochrome P450 3A4 (Homo sapiens, UniProt P08684); assay: Inhibition of CYP3A4 in human liver microsomes by LC-MS/MS analysis; format: ADME
Cytochrome P450 3A4, sequence (P08684 whole entry): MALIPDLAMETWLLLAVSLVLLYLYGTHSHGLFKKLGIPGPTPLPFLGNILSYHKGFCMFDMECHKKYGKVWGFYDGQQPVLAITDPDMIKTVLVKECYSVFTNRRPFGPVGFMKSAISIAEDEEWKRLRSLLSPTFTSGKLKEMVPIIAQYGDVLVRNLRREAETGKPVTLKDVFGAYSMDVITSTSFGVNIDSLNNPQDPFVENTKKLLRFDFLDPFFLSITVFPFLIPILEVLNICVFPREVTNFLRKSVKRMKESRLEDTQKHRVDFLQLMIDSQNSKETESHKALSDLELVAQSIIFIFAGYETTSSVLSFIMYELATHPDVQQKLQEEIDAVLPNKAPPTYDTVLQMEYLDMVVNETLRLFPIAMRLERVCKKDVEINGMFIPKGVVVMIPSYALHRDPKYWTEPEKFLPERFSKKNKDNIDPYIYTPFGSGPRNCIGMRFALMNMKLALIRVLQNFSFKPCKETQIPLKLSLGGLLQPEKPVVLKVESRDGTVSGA

Mus musculus = assay: Toxicity in C57BL/6 mouse assessed as seizure activity at 100 mg/kg, ip administered as single dose measured for 3 hrs; format: organism-based; settings: in vivo
Procedure, shortened: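 Male C57Bl/6 mice (25−30 g) dosed ip in 10% Tween 80 at 10 mL/kg: the mGlu5 ago-PAM at 1 or 3 mg/kg, the mGlu1 PAMs at 100 mg/kg. Behaviour was monitored continuously for 3 h and scored on a modified Racine scale (0−5).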

[3] = Half life in Sprague-Dawley rat at 0.2 mg/kg, iv by LC-MS/MS analysis; settings: in vivo
[4] = Plasma clearance in Sprague-Dawley rat at 0.2 mg/kg, iv by LC-MS/MS analysis
[5] = Mean residence time in Sprague-Dawley rat at 0.2 mg/kg, iv by LC-MS/MS analysis; settings: in vivo
[6] = Plasma concentration in Sprague-Dawley rat at 0.2 mg/kg, iv after 0.25 hrs by LC-MS/MS analysis
Rattus norvegicus = assay: Volume of distribution at steady state in Sprague-Dawley rat at 0.2 mg/kg, iv by LC-MS/MS analysis; settings: in vivo
[7] = Drug concentration in Sprague-Dawley rat brain at 0.2 mg/kg, iv after 0.25 hrs by LC-MS/MS analysis; settings: read-out: Drug uptake
[8] = Ratio of drug level in brain to plasma of Sprague-Dawley rat at 0.2 mg/kg, iv after 0.25 hrs by LC-MS/MS analysis; settings: read-out: BPR
[9] = molecular target: Metabotropic glutamate receptor 1 (Homo sapiens, UniProt Q13255); assay: Positive allosteric modulation of human mGlu1 receptor in HEK293 cells assessed as potentiation of glutamate-induced calcium mobiliztion by Fluo-4AM dye based fluorescence analysis; format: functional, cell-based; settings: hek293; read-out: EC50
Metabotropic glutamate receptor 1 (Homo sapiens, UniProt Q13255), sequence (Q13255 whole entry): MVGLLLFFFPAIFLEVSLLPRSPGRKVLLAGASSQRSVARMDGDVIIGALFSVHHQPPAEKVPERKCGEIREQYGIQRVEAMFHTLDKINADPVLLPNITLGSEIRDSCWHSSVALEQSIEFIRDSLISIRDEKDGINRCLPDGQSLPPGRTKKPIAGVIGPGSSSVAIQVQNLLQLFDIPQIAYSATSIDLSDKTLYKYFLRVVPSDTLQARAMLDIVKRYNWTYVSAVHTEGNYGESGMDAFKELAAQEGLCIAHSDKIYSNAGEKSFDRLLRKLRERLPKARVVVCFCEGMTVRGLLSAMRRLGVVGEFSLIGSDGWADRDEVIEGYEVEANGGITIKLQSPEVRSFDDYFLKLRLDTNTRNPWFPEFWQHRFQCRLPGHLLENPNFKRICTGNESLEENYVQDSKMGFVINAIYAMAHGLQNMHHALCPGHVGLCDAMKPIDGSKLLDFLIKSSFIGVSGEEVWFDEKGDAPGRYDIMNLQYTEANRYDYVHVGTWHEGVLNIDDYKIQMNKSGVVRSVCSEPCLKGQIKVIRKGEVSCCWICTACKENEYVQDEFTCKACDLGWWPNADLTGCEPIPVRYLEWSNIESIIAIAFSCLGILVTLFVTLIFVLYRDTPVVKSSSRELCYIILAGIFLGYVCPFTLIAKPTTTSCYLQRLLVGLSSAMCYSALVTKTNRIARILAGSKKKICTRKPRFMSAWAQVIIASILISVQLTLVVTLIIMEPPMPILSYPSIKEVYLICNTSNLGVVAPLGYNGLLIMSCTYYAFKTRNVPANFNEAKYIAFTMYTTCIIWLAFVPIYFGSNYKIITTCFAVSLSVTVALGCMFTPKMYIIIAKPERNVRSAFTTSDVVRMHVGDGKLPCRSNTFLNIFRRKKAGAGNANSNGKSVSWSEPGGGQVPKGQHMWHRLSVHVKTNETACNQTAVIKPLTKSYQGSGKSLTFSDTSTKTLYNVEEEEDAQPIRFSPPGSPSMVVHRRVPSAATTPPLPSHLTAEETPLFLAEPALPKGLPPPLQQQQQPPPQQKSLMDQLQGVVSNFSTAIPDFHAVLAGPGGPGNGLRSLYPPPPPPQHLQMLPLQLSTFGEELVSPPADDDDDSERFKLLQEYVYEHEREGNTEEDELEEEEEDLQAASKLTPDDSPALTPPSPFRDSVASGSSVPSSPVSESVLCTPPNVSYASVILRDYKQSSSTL

[10] = molecular target: Metabotropic glutamate receptor 1 (Rattus norvegicus, UniProt P23385); assay: Positive allosteric modulation of rat mGlu1 receptor assessed as potentiation of glutamate-induced calcium mobiliztion by cell based assay; format: functional
Metabotropic glutamate receptor 1 (Rattus norvegicus, UniProt P23385), sequence (P23385 whole entry): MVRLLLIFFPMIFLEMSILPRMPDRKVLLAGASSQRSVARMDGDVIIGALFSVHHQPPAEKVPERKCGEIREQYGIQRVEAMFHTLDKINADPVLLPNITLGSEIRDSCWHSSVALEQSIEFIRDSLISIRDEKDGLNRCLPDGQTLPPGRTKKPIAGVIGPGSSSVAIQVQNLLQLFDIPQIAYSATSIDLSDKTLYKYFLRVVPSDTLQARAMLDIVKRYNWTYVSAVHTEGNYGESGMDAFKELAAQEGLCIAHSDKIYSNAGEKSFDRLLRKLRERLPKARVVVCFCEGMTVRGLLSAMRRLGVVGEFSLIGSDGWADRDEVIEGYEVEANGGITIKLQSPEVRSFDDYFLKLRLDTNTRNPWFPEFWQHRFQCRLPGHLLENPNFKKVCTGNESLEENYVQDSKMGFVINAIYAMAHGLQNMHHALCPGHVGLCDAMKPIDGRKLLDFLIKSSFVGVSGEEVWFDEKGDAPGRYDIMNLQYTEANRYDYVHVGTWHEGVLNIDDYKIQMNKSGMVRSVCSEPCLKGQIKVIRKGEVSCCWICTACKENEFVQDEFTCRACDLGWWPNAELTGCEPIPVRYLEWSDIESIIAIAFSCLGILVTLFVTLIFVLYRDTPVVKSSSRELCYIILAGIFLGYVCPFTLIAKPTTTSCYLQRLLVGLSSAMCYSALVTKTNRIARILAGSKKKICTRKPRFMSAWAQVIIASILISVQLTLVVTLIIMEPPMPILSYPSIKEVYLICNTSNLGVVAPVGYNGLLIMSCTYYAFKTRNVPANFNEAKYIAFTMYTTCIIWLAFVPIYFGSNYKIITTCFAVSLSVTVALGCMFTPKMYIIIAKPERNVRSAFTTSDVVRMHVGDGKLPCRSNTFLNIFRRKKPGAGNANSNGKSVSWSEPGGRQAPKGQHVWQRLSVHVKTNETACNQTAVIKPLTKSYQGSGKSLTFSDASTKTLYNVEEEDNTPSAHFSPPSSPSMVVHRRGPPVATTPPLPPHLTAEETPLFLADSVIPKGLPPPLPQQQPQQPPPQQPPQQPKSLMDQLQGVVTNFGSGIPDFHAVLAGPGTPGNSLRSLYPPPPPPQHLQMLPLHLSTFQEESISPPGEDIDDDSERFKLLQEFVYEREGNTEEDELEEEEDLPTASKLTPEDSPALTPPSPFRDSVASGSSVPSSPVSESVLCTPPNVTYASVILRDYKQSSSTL
Procedure, shortened: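 Rat mGlu1 WT calcium mobilization concentration-response curves. EC50 and % Glu Max were derived from the curves.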

Plasma [11] = assay: Metabolic stability in human plasma; format: ADME, cell-free
Procedure, shortened: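 Compound incubated at 10 μM in rat or human plasma at 37 °C. Samples taken at 0 and 4 h were analysed by mass spectrometry for parent and metabolites.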

Plasma [12] = assay: Metabolic stability in rat plasma; format: ADME, cell-free
Cytochrome P450 1A2 = molecular target: T1, Cytochrome P450 1A2 (Homo sapiens, UniProt P05177); assay: Inhibition of CYP1A2 in human liver microsomes by LC-MS/MS analysis; format: ADME
T1 sequence (P05177 whole entry): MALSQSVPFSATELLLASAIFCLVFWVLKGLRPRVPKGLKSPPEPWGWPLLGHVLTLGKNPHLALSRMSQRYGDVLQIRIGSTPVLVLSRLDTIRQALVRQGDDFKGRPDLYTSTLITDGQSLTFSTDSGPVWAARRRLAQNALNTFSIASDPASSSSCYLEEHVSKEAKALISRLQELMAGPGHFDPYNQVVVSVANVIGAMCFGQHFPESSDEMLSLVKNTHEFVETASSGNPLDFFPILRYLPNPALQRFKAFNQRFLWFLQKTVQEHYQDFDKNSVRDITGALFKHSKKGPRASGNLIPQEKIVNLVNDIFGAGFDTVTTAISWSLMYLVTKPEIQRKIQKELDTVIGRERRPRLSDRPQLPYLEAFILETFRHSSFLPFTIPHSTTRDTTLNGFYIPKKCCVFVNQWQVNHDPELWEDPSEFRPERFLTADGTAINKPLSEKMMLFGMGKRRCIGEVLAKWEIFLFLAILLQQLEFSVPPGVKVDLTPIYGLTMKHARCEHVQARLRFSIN

Cytochrome P450 2C9 = Cytochrome P450 2C9 (Homo sapiens, UniProt P11712); assay: Inhibition of CYP2C9 in human liver microsomes by LC-MS/MS analysis; format: ADME
Cytochrome P450 2C9, sequence (P11712 whole entry): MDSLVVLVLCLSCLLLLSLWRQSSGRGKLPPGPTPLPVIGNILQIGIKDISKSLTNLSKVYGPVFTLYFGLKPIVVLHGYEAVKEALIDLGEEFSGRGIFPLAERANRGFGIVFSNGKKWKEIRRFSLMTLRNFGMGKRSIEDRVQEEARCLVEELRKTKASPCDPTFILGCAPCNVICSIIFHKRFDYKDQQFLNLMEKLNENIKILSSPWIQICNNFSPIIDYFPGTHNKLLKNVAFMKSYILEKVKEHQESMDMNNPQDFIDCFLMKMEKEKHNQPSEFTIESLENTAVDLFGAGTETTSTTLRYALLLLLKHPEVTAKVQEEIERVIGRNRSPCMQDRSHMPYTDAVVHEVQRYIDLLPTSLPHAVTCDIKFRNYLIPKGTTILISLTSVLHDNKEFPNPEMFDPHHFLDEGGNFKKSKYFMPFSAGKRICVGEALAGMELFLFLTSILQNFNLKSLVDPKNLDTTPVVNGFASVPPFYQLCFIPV

SMILES	Fu (Plasma [1])	Fu (Plasma [2])	IC50 (Cytochrome P450 2D6) [µM]	IC50 (Cytochrome P450 3A4) [µM]	Activity (Mus musculus)	half-life [3] [min]	clearance [4] [mL/min/kg]	MRT [5] [min]	concentration at 0.25 h [6] [ng/mL]	Vdss (Rattus norvegicus) [L/kg]	concentration at 0.25 h [7] [ng/mL]	Kp at 0.25 h [8]	EC50 [9] [µM]	EC50 [10] [µM]	Stability (Plasma [11])	Stability (Plasma [12])	IC50 (Cytochrome P450 1A2) [µM]	IC50 (Cytochrome P450 2C9) [µM]
O=C(Nc1nc(C(F)(F)F)co1)C1c2ccccc2Oc2ccccc21	0.014	0.003	> 30	> 30	Non-toxic	54	35	50	276	1.34	81	0.29						
O=C(Nc1ccc(N2C(=O)c3cccc(Cl)c3C2=O)c(Cl)c1)c1ncccc1Cl			> 30	> 30					336		284		0.39	0.356	Unstable	Unstable	> 30	> 30
